Results from ChEMBL document CHEMBL1124260, “Synthesis and antitumor activity of quaternary ellipticine glycosides, a series of novel and highly active antitumor agents” (1988).

How the values were obtained:
[1] = system: Mus musculus; assay: Antitumor activity against ip implanted L1210 leukemia in mouse after ip administration of 40 mg/kg for 5 days expressed as increase in mean life span; format: functional; details: 120 h, route intraperitoneal
Outline: (§1)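 Drug was dissolved in 0.9% NaCl, diluted just before use and given ip once daily for 5 consecutive days, starting 24 h after transplant. ILS % = mean survival time of treated vs control mice, observed for 80 days.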

[2] = system: Mus musculus; assay: Number of survivors out of 6 ip implanted L1210 leukemia mouse tested after 80 days at 40 mg/kg; format: functional; details: route intraperitoneal
Outline: (§2)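 Female BDF1 mice implanted ip with ascitic fluid holding 10^5 L1210 cells. Saline-dissolved drug given ip daily on days 1-5, starting 24 h after implant. Six mice per dose group, followed 80 days. Survivors/total counted at day 80; ILS % from mean survival time vs controls.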

[3] = system: Mus musculus; assay: Number of survivors out of 6 ip implanted L1210 leukemia in mouse after ip administration of 10 mg/kg after 80 days; format: functional; details: route intraperitoneal; outline: as §2
[4] = system: Mus musculus; assay: Number of survivors out of 6 ip implanted L1210 leukemia in mouse after ip administration of 20 mg/kg after 80 days; format: functional; details: route intraperitoneal; outline: as §2
[5] = system: Mus musculus; assay: Number of survivors out of 6 ip implanted L1210 leukemia in mouse after ip administration of 40 mg/kg after 80 days; format: functional; details: route intraperitoneal; outline: as §2
[6] = system: Mus musculus; assay: Antitumor activity against ip implanted L1210 leukemia in mouse after ip administration of 1.25 mg/kg for 5 days expressed as increase in mean life span; format: functional; details: 120 h, route intraperitoneal; outline: as §1
[7] = system: Mus musculus; assay: Number of survivors out of 6 ip implanted P388 leukemia in mouse after ip administration of 10 mg/kg after 80 days; format: functional; details: route intraperitoneal
Outline: (§3)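 P388 leukemia, 10^6 ascitic cells implanted ip in female BDF1 mice. Drug in saline given ip for 5 consecutive days from 24 h after transplant. Groups of six per dose level. Survivors/total recorded at the 80-day end of observation; ILS % from treated/control mean survival time.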

[8] = system: Mus musculus; assay: Number of survivors out of 6 ip implanted P388 leukemia in mouse after ip administration of 20 mg/kg after 80 days; format: functional; details: route intraperitoneal; outline: as §3
[9] = system: Mus musculus; assay: Number of survivors out of 6 ip implanted P388 leukemia in mouse after ip administration of 40 mg/kg after 80 days; format: functional; details: route intraperitoneal; outline: as §3
[10] = system: Mus musculus; assay: Antitumor activity against ip implanted L1210 leukemia in mouse after ip administration of 10 mg/kg for 5 days expressed as increase in mean life span; format: functional; details: route intraperitoneal, 10 mg/kg; outline: as §1
[11] = system: Mus musculus; assay: Antitumor activity against ip implanted L1210 leukemia in mouse after ip administration of 20 mg/kg for 5 days expressed as increase in mean life span; format: functional; details: 120 h, route intraperitoneal; outline: as §1
[12] = system: Mus musculus; assay: Antitumor activity against ip implanted L1210 leukemia in mouse after ip administration of 30 mg/kg for 5 days expressed as increase in mean life span; format: functional; details: Mus musculus, L1210, ip, 120 h, route intraperitoneal; outline: as §1
[13] = system: Mus musculus; assay: Antitumor activity against ip implanted L1210 leukemia in mouse after ip administration of 5 mg/kg for 5 days expressed as increase in mean life span; format: functional; details: Mus musculus, L1210, ip, 120 h, route intraperitoneal; outline: as §1
[14] = system: Mus musculus; assay: Antitumor activity against ip implanted P388 leukemia in mouse after ip administration of 1.25 mg/kg for 5 days expressed as increase in mean life span; format: functional; details: 120 h, route intraperitoneal
Outline: (§4)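 Saline-dissolved drug was given ip daily for 5 consecutive days, beginning 24 h post-transplant. ILS % was calculated from treated vs control mean survival time over an 80-day observation period.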

[15] = system: Mus musculus; assay: Antitumor activity against ip implanted P388 leukemia in mouse after ip administration of 10 mg/kg for 5 days expressed as increase in mean life span; format: functional; details: 120 h, route intraperitoneal; outline: as §4
[16] = system: Mus musculus; assay: Antitumor activity against ip implanted P388 leukemia in mouse after ip administration of 20 mg/kg for 5 days expressed as increase in mean life span; format: functional; details: 120 h, route intraperitoneal; outline: as §4
[17] = system: Mus musculus; assay: Antitumor activity against ip implanted P388 leukemia in mouse after ip administration of 40 mg/kg for 5 days expressed as increase in mean life span; format: functional; details: 120 h, route intraperitoneal; outline: as §4
[18] = system: Mus musculus; assay: Antitumor activity against ip implanted P388 leukemia in mouse after ip administration of 5 mg/kg for 5 days expressed as increase in mean life span; format: functional; details: 120 h, route intraperitoneal; outline: as §4
[19] = system: Mus musculus; assay: Number of survivors out of 6 ip implanted L1210 leukemia mouse, tested after 80 days at 30 mg/kg; format: functional; details: route intraperitoneal; outline: as §2
[20] = system: Mus musculus; assay: Inhibition of sc implanted syngeneic colon 38 carcinoma by ip administration at 20 mg/kg on 1, 3, 5, 7, 9 days measured as inhibition ratio; format: functional; details: route subcutaneous
Outline: (§5)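 Tumor homogenate (70 mg) implanted into the axillary region of female BDF1 mice. Drug dissolved in 0.9% NaCl and diluted with saline just before use, then given ip on days 1, 3, 5, 7 and 9. Tumor length and width were measured by caliper on day 20 after inoculation and converted to estimated weight. Result reported as treated vs control tumor weight, T/C %.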

[21] = system: Mus musculus; assay: Inhibition of sc implanted syngeneic colon 38 carcinoma by ip administration at 30 mg/kg on 1, 3, 5, 7, 9 days measured as inhibition ratio; format: functional; details: route intraperitoneal; outline: as §5
[22] = system: Mus musculus; assay: Inhibition of sc implanted syngeneic colon 38 carcinoma by ip administration at 40 mg/kg on 1, 3, 5, 7, 9 days measured as inhibition ratio; format: functional; details: route subcutaneous; outline: as §5
[23] = system: Mus musculus; assay: Effect on ip implanted syngeneic B16 melanoma by ip administration of 20 mg/kg for 9 days measured as increase in mean life span; details: 216 h
[24] = system: Mus musculus; assay: Effect on ip implanted syngeneic B16 melanoma by ip administration for 9 days at 5 mg/kg was measured as increase in mean life span; details: 216 h
[25] = system: Mus musculus; assay: Effect on ip implanted syngeneic B16 melanoma by ip administration for 9 days at 10 mg/kg was measured as increase in mean life span; details: 216 h
[26] = system: Mus musculus; assay: Antitumor activity against ip implanted L1210 leukemia in mouse after iv administration of 8 mg/kg for 5 days expressed as increase in mean life span; details: 120 h
[27] = system: Mus musculus; assay: Antitumor activity against ip implanted P388 leukemia in mouse after iv administration of 32 mg/kg for 5 days expressed as increase in mean life span; details: 120 h
[28] = system: Mus musculus; assay: Antitumor activity against ip implanted L1210 leukemia in mouse after iv administration of 32 mg/kg for 5 days expressed as increase in mean life span; details: 120 h
[29] = system: Mus musculus; assay: Antitumor activity against ip implanted L1210 leukemia in mouse after iv administration of 16 mg/kg for 5 days expressed as increase in mean life span; details: 120 h

Cc1c2cc[n+](C3OC(CO)C(O)C(O)C3O)cc2c(C)c2c1[nH]c1ccccc12.[Br-] (stereo not given) gave an ILS at 40 mg/kg [1] of 39% and a Cures [2] of 0.
In the case of Cc1c2cc[n+]([C@@H]3O[C@H](CO)[C@H](O)[C@@H]3O)cc2c(C)c2c1[nH]c1ccc(O)cc12.[Cl-] (stereo in doubt; 43a), the Cures [3] is reported as 2, the Cures [4] is reported as 3 and the Cures [5] is reported as 1. It also gave an ILS at 1.25 mg/kg [6] of 46%, a Cures [7] of 2 and a Cures [8] of 4. The Cures [9] was 2, the ILS [10] was >377% and the ILS at 20 mg/kg [11] was > 503%. For the same compound, the ILS at 30 mg/kg [12] was > 967%, the ILS at 40 mg/kg [1] was > 281% and the ILS at 5 mg/kg [13] was 102%. The ILS at 1.25 mg/kg [14] was 68%, the ILS at 10 mg/kg [15] was > 332% and the ILS at 20 mg/kg [16] was > 510%. For the same compound, the ILS at 40 mg/kg [17] was > 220%, the ILS at 5 mg/kg [18] was 158% and the Cures [19] was 6. It also gave a T/C [20] of 61%, a T/C [21] of 19% and a T/C [22] of 8%. The ILS at 20 mg/kg [23] was 77%, the ILS at 5 mg/kg [24] was 39% and the ILS at 10 mg/kg [25] was 44%. It also gave an ILS at 8 mg/kg [26] of 49%, an ILS at 32 mg/kg [27] of 176% and an ILS at 32 mg/kg [28] of 134%. For the same compound, the ILS at 16 mg/kg [29] was 81%.
